Values after ≈ are worked out from the molar mass of the structure shown.
Columns and labels:
Assay type in all cases: functional
Candida albicans = test: Antimicrobial activity against Candida albicans NCIM 3100 after 16 to 18 hrs by serial dilution method
Summary of the method: (§1)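 Compounds were dissolved in dimethylformamide as stock. An 18-h broth culture was inoculated by loop into nutrient broth and grown 4 h at 37 °C. Stock was serially diluted by 0.5 mL transfers across tubes 1–10, with tube 11 as growth control. About 0.5 mL diluted culture was added per tube, then incubated at 37 °C for 16–18 h. Reference drugs: nitrofurazone for bacteria, fluconazole for Candida.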

Staphylococcus aureus = test: Antimicrobial activity against Staphylococcus aureus ATCC 25923 after 16 to 18 hrs by serial dilution method; summary of the method: as §1
Escherichia coli = test: Antimicrobial activity against sEscherichia coli ATCC 25922 after 16 to 18 hrs by serial dilution method; summary of the method: as §1
Pseudomonas aeruginosa = test: Antimicrobial activity against sPseudomonas aeruginosa ATCC 27853 after 16 to 18 hrs by serial dilution method; summary of the method: as §1
Bacillus subtilis = test: Antimicrobial activity against Bacillus subtilis after 16 to 18 hrs by serial dilution method; summary of the method: as §1

SMILES	MIC (Candida albicans) [µg/mL]	MIC (Staphylococcus aureus) [µg/mL]	MIC (Escherichia coli) [µg/mL]	MIC (Pseudomonas aeruginosa) [µg/mL]	MIC (Bacillus subtilis) [µg/mL]
OC(Cn1cncn1)(Cn1cncn1)c1ccc(F)cc1F [FLUCONAZOLE]	0.25 (≈ 0.816 µM)	–	–	–	–
COc1ccc(-n2cc(C(=O)c3ccccc3)c(-c3ccc([N+](=O)[O-])s3)n2)cc1	0.25 (≈ 0.617 µM)	0.25 (≈ 0.617 µM)	0.25 (≈ 0.617 µM)	0.25 (≈ 0.617 µM)	0.25 (≈ 0.617 µM)
Cc1ccc(C(=O)c2cn(-c3ccc(C)cc3)nc2-c2ccc([N+](=O)[O-])s2)cc1	0.125 (≈ 0.31 µM)	0.125 (≈ 0.31 µM)	0.125 (≈ 0.31 µM)	0.125 (≈ 0.31 µM)	0.125 (≈ 0.31 µM)
Cc1ccc(-n2cc(C(=O)c3ccc(Cl)cc3)c(-c3ccc([N+](=O)[O-])s3)n2)cc1	0.125 (≈ 0.295 µM)	0.125 (≈ 0.295 µM)	0.125 (≈ 0.295 µM)	0.125 (≈ 0.295 µM)	0.125 (≈ 0.295 µM)
NC(=O)N/N=C/c1ccc([N+](=O)[O-])o1 [NITROFURAZONE]	–	0.25 (≈ 1.26 µM)	0.25 (≈ 1.26 µM)	0.25 (≈ 1.26 µM)	0.25 (≈ 1.26 µM)
COc1ccc(C(=O)c2cn(-c3ccccc3)nc2-c2ccc([N+](=O)[O-])s2)cc1	0.25 (≈ 0.617 µM)	0.25 (≈ 0.617 µM)	0.25 (≈ 0.617 µM)	0.25 (≈ 0.617 µM)	0.25 (≈ 0.617 µM)
O=C(c1ccc(Cl)cc1)c1cn(-c2ccccc2)nc1-c1ccc([N+](=O)[O-])s1	0.125 (≈ 0.305 µM)	0.125 (≈ 0.305 µM)	0.125 (≈ 0.305 µM)	0.125 (≈ 0.305 µM)	0.125 (≈ 0.305 µM)
O=C(c1ccccc1)c1cn(-c2ccccc2)nc1-c1ccc([N+](=O)[O-])s1	0.25 (≈ 0.666 µM)	0.25 (≈ 0.666 µM)	0.25 (≈ 0.666 µM)	0.25 (≈ 0.666 µM)	0.25 (≈ 0.666 µM)
COc1ccc(-n2cc(C(=O)c3ccc(Cl)cc3)c(-c3ccc([N+](=O)[O-])s3)n2)cc1	0.125 (≈ 0.284 µM)	0.25 (≈ 0.568 µM)	0.25 (≈ 0.568 µM)	0.25 (≈ 0.568 µM)	0.25 (≈ 0.568 µM)
Cc1ccc(C(=O)c2cn(-c3ccccc3)nc2-c2ccc([N+](=O)[O-])s2)cc1	0.25 (≈ 0.642 µM)	0.25 (≈ 0.642 µM)	0.25 (≈ 0.642 µM)	0.25 (≈ 0.642 µM)	0.25 (≈ 0.642 µM)
COc1ccc(-n2cc(C(=O)c3ccc(C)cc3)c(-c3ccc([N+](=O)[O-])s3)n2)cc1	0.25 (≈ 0.596 µM)	0.25 (≈ 0.596 µM)	0.25 (≈ 0.596 µM)	0.25 (≈ 0.596 µM)	0.25 (≈ 0.596 µM)
Cc1ccc(-n2cc(C(=O)c3ccccc3)c(-c3ccc([N+](=O)[O-])s3)n2)cc1	0.25 (≈ 0.642 µM)	0.25 (≈ 0.642 µM)	0.25 (≈ 0.642 µM)	0.25 (≈ 0.642 µM)	0.25 (≈ 0.642 µM)
